Laboratory results: ChEMBL document CHEMBL4406880, “Design, synthesis, and bioactivity of dihydropyrimidine derivatives as kinesin spindle protein inhibitors” (Bioorg Med Chem, 2019)

Columns and labels:
Format in all cases: functional
CCRF-CEM = test: Growth inhibition of human CCRF-CEM cells assessed as growth percentage at 10 uM incubated for 48 hrs by sulforhodamine B assay relative to control; conditions: read-out: Activity
Method in brief: (§1)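 NCI-60 one-dose screen: cells in RPMI 1640 with 5% FBS and 2 mM L-glutamine, plated at 5,000–40,000 cells/well and preincubated 24 h at 37 °C, 5% CO2. Compound is added from a DMSO stock to a final 10 µM and incubated 48 h. Cells are TCA-fixed and stained with sulforhodamine B, read at 515 nm. Output is % growth versus untreated control, with a time-zero plate.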

A549 = test: Growth inhibition of human A549/ATCC cells assessed as growth percentage at 10 uM incubated for 48 hrs by sulforhodamine B assay relative to control; conditions: A549, 48 h, read-out: Activity; method in brief: as §1
SR = test: Growth inhibition of human SR cells assessed as growth percentage at 10 uM incubated for 48 hrs by sulforhodamine B assay relative to control; conditions: read-out: Activity
Method in brief: (§2)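 NCI-60 single-dose screen. Cells were grown in RPMI 1640 with 5% FBS and 2 mM L-glutamine and plated at 5,000–40,000 cells/well. After an overnight preincubation at 37 °C in 5% CO2, compound was added at a final 10 µM from a DMSO stock, with DMSO/PBS controls. After 48 h, cells were TCA-fixed and stained with 0.4% SRB, and absorbance was read at 515 nm. Growth is given as a percentage of untreated control.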

RPMI-8226 = test: Growth inhibition of human RPMI8226 cells assessed as growth percentage at 10 uM incubated for 48 hrs by sulforhodamine B assay relative to control; conditions: RPMI-8226, 48 h, read-out: Activity; method in brief: as §2
EKVX = test: Growth inhibition of human EKVX cells assessed as growth percentage at 10 uM incubated for 48 hrs by sulforhodamine B assay relative to control; conditions: read-out: Activity; method in brief: as §1
K562 = test: Growth inhibition of human K562 cells assessed as growth percentage at 10 uM incubated for 48 hrs by sulforhodamine B assay relative to control; conditions: K562, 48 h, read-out: Activity
Method in brief: (§3)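 NCI-60 one-dose screen. Cells in RPMI 1640 with 5% FBS and 2 mM L-glutamine, seeded at 5,000–40,000 cells/well according to doubling time, and preincubated overnight at 37 °C, 5% CO2. A time-zero plate was TCA-fixed at drug addition. Compound from DMSO stock, final 10 µM, 48 h; DMSO vehicle controls. Fixation with TCA, 10% final (16% for suspension cells). SRB stain, Tris solubilization, A515. Result given as % growth versus untreated cells.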

HL-60(TB) = test: Growth inhibition of human HL-60(TB) cells assessed as growth percentage at 10 uM incubated for 48 hrs by sulforhodamine B assay relative to control; conditions: HL-60, 48 h, read-out: Activity
Method in brief: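 NCI-60 single-dose screen. Cells in RPMI 1640 with 5% FBS and 2 mM L-glutamine are plated at 5,000–40,000 cells/well and preincubated overnight at 37 °C, 5% CO2. Compound is added from a DMSO stock at 10 µM final for 48 h. Cells are TCA-fixed (suspension cells 16% final) and stained with SRB. Absorbance is read at 515 nm, and percentage growth is calculated against untreated controls with a time-zero plate.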

NCI-H522 = test: Growth inhibition of human NCI-H522 cells assessed as growth percentage at 10 uM incubated for 48 hrs by sulforhodamine B assay relative to control; conditions: NCI-H522, 48 h, read-out: Activity; method in brief: as §3
HCT-15 = test: Growth inhibition of human HCT15 cells assessed as growth percentage at 10 uM incubated for 48 hrs by sulforhodamine B assay relative to control; conditions: HCT-15, 48 h, read-out: Activity; method in brief: as §1
SF-295 = test: Growth inhibition of human SF295 cells assessed as growth percentage at 10 uM incubated for 48 hrs by sulforhodamine B assay relative to control; conditions: SF-295, 48 h, read-out: Activity; method in brief: as §2
SF-539 = test: Growth inhibition of human SF539 cells assessed as growth percentage at 10 uM incubated for 48 hrs by sulforhodamine B assay relative to control; conditions: SF-539, 48 h, read-out: Activity; method in brief: as §2
SNB-19 = test: Growth inhibition of human SNB19 cells assessed as growth percentage at 10 uM incubated for 48 hrs by sulforhodamine B assay relative to control; conditions: SNB-19, 48 h, read-out: Activity; method in brief: as §2
U-251 = test: Growth inhibition of human U251 cells assessed as growth percentage at 10 uM incubated for 48 hrs by sulforhodamine B assay relative to control; conditions: U-251, 48 h, read-out: Activity; method in brief: as §2
LOX IMVI = test: Growth inhibition of human LOXIMVI cells assessed as growth percentage at 10 uM incubated for 48 hrs by sulforhodamine B assay relative to control; conditions: read-out: Activity; method in brief: as §3
M14 = test: Growth inhibition of human M14 cells assessed as growth percentage at 10 uM incubated for 48 hrs by sulforhodamine B assay relative to control; conditions: M14, 48 h, read-out: Activity; method in brief: as §3
SK-MEL-2 = test: Growth inhibition of human SK-MEL-2 cells assessed as growth percentage at 10 uM incubated for 48 hrs by sulforhodamine B assay relative to control; conditions: SK-MEL-2, 48 h, read-out: Activity; method in brief: as §2
SK-MEL-5 = test: Growth inhibition of human SK-MEL-5 cells assessed as growth percentage at 10 uM incubated for 48 hrs by sulforhodamine B assay relative to control; conditions: SK-MEL-5, 48 h, read-out: Activity; method in brief: as §2
UACC-257 = test: Growth inhibition of human UACC257 cells assessed as growth percentage at 10 uM incubated for 48 hrs by sulforhodamine B assay relative to control; conditions: UACC-257, 48 h, read-out: Activity; method in brief: as §2
UACC-62 = test: Growth inhibition of human UACC62 cells assessed as growth percentage at 10 uM incubated for 48 hrs by sulforhodamine B assay relative to control; conditions: UACC-62, 48 h, read-out: Activity; method in brief: as §2
OVCAR-4 = test: Growth inhibition of human OVCAR4 cells assessed as growth percentage at 10 uM incubated for 48 hrs by sulforhodamine B assay relative to control; conditions: OVCAR-4, 48 h, read-out: Activity; method in brief: as §3
MCF7 = test: Growth inhibition of human MCF7 cells assessed as growth percentage at 10 uM incubated for 48 hrs by sulforhodamine B assay relative to control; conditions: MCF7, 48 h, read-out: Activity; method in brief: as §3
MDA-MB-231 = test: Growth inhibition of human MDA-MB-231 cells assessed as growth percentage at 10 uM incubated for 48 hrs by sulforhodamine B assay relative to control; conditions: MDA-MB-231, 48 h, read-out: Activity; method in brief: as §3
Hs-578T = test: Growth inhibition of human Hs 578T cells assessed as growth percentage at 10 uM incubated for 48 hrs by sulforhodamine B assay relative to control; conditions: read-out: Activity; method in brief: as §3
BT-549 = test: Growth inhibition of human BT549 cells assessed as growth percentage at 10 uM incubated for 48 hrs by sulforhodamine B assay relative to control; conditions: BT-549, 48 h, read-out: Activity; method in brief: as §1

SMILES	growth at 10 µM (CCRF-CEM)	growth at 10 µM (A549)	growth at 10 µM (SR)	growth at 10 µM (RPMI-8226)	growth at 10 µM (EKVX)	growth at 10 µM (K562)	growth at 10 µM (HL-60(TB))	growth at 10 µM (NCI-H522)	growth at 10 µM (HCT-15)	growth at 10 µM (SF-295)	growth at 10 µM (SF-539)	growth at 10 µM (SNB-19)	growth at 10 µM (U-251)	growth at 10 µM (LOX IMVI)	growth at 10 µM (M14)	growth at 10 µM (SK-MEL-2)	growth at 10 µM (SK-MEL-5)	growth at 10 µM (UACC-257)	growth at 10 µM (UACC-62)	growth at 10 µM (OVCAR-4)	other results
CC(=O)C1=C(C)NC(=O)NC1c1ccc2c(c1)OCO2 (racemic)	98.5%	103%	108%	103%	101%	104%	98.6%	91.1%	106%	106%	102%	95.4%	100%	96.4%	104%	110%	100%	107%	98.9%	108%	growth at 10 µM (MCF7): 96.9%; growth at 10 µM (MDA-MB-231): 102%; growth at 10 µM (Hs-578T): 111%; growth at 10 µM (BT-549): 112%
CC1=C(C(=O)c2ccccc2)C(c2ccc3c(c2)OCO3)NC(=S)N1 (racemic)	41.2%	40.3%	6.28%	44%	73.5%	24.6%	2.6%	38.3%	33.7%	51.2%	36.4%	63.8%	37.5%	36.2%	34.6%	60.5%	28.2%	57.2%	51.6%	82.3%	growth at 10 µM (MCF7): 22%; growth at 10 µM (MDA-MB-231): 79.1%; growth at 10 µM (Hs-578T): 23.4%; growth at 10 µM (BT-549): 50.6%
O=C1C2=C(NC(=S)NC2c2ccc3c(c2)OCO3)c2ccccc21 (racemic)	108%	107%	107%	103%	102%	103%	99.7%	91.5%	105%	102%	105%	100%	97.8%	99.2%	110%	105%	101%	102%	99.7%	102%	growth at 10 µM (MCF7): 96.8%; growth at 10 µM (MDA-MB-231): 104%; growth at 10 µM (Hs-578T): 96.8%; growth at 10 µM (BT-549): 101%
CC1=C(C(=O)c2ccccc2)C(c2ccc3c(c2)OCO3)NC(=O)N1 (racemic)	98.5%	101%	101%	100%	95.1%	92.7%	105%	90.3%	99.8%	101%	99.7%	101%	96.5%	97.3%	99.8%	105%	98.8%	98%	94.3%	99.9%	growth at 10 µM (MCF7): 97.5%; growth at 10 µM (MDA-MB-231): 102%; growth at 10 µM (Hs-578T): 102%; growth at 10 µM (BT-549): 95.6%
O=C1NC2=C(C(=O)c3ccccc32)C(c2ccc3c(c2)OCO3)N1 (racemic)	103%	106%	110%	107%	97.4%	104%	98.9%	90.7%	105%	103%	94.7%	97.9%	100%	96.8%	110%	108%	101%	100%	101%	116%	growth at 10 µM (MCF7): 96.5%; growth at 10 µM (MDA-MB-231): 109%; growth at 10 µM (Hs-578T): 98.8%; growth at 10 µM (BT-549): 102%
CC1(C)CC(=O)C2=C(C1)NC(=O)NC2c1ccc2c(c1)OCO2 (racemic)	111%	108%	118%	110%	107%	108%	97.6%	93.9%	103%	112%	106%	108%	103%	99.3%	102%	104%	100%	102%	107%	102%	growth at 10 µM (MCF7): 98.3%; growth at 10 µM (MDA-MB-231): 111%; growth at 10 µM (Hs-578T): 113%; growth at 10 µM (BT-549): 109%
CC(=O)C1=C(C)Nc2nc3ccccc3n2C1c1ccc2c(c1)OCO2 (racemic)	94.8%	99%	73.8%	96.4%	110%	82.9%	98.4%	73%	98.2%	103%	99.7%	99.6%	95.7%	94.9%	105%	130%	102%	111%	94.4%	102%	growth at 10 µM (MCF7): 96.4%; growth at 10 µM (MDA-MB-231): 93.5%; growth at 10 µM (Hs-578T): 99.8%; growth at 10 µM (BT-549): 102%
